“Also recorded” adds a separate entry of the source. Like-named read-outs stand apart in the source and are kept apart here. Values belong to the compound of their own block, whether it stands above or below them.
How the values were obtained:
[1] = biological target: T1, type 1 InsP3 receptor (cerebellar membranes) (Canis lupus familiaris, UniProt A0A8I3NKB2); settings: ref Kaftan et al., 1997; cited from earlier work
[2] = biological target: T1, type 1 InsP3 receptor (cerebellar membranes); experiment: InsP3 binding to cerebellar microsomes; set-up: species or system canine
Method in brief: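 Canine cerebellar microsomes prepared with protease inhibitors. Membranes added, incubated 8 min at 0° or 22°C, then pelleted at 40,000 g for 10 min for scintillation counting. Nonspecific binding measured with 40–160 μM unlabeled InsP3. Two-site Scatchard fit; 3–5 repeats, separate preparations.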

[3] = biological target: T2, type 1 InsP3-gated Ca channel (Canis lupus familiaris, UniProt A0A8I3NKB2); settings: cited from earlier work
[4] = biological target: InsP3-gated Ca channel tetrameric complex; experiment: Mathematical model of the tetrameric InsP3-gated channel complex; settings: read-out: Model dissociation constant, InsP3 low affinity site (J); 22°C
Method in brief: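 Tetramer model: each subunit has a medium-affinity InsP3 site, a low-affinity InsP3 site and a Ca site, giving 125 states. Assumes mass-action binding, diffusion-limited on-rates and identical subunits, solved at equilibrium. Low-affinity occupancy defines the active state, with open/closed transitions. Unknown parameters found by quasi-Newton iterative fitting to single-channel open probability and Ca-dependent binding data at 22°C; open-time histograms add constraints.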

intracellular Ca = settings: 100 μM; ref Wakui et al., 1989; Petersen et al., 1991; cited from earlier work
[5] = test system: cerebellar Purkinje cells; settings: flash photolysis; ref Khodakhah and Ogden, 1995; cited from earlier work
[6] = biological target: T2, type 1 InsP3-gated Ca channel; experiment: InsP3-gated channel activity in planar lipid bilayer; type: biochemical, canine
Method in brief: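 Canine cerebellar microsomes fused into PE:PS (3:1) bilayers in decane. Cytosolic side: 500 μM Na-ATP, 500 μM EGTA, 110 mM Tris, 250 mM HEPES, pH 7.35, with CaCl2 to set free Ca, verified by BTC fluorescence. Luminal side: 53 mM Ba(OH)2 as carrier, 250 mM HEPES. InsP3 added to start activity. Held at 0 mV; filtered 1 kHz, digitized 5 kHz; open-time histograms compiled.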

T1 sequence (A0A8I3NKB2 1-2757): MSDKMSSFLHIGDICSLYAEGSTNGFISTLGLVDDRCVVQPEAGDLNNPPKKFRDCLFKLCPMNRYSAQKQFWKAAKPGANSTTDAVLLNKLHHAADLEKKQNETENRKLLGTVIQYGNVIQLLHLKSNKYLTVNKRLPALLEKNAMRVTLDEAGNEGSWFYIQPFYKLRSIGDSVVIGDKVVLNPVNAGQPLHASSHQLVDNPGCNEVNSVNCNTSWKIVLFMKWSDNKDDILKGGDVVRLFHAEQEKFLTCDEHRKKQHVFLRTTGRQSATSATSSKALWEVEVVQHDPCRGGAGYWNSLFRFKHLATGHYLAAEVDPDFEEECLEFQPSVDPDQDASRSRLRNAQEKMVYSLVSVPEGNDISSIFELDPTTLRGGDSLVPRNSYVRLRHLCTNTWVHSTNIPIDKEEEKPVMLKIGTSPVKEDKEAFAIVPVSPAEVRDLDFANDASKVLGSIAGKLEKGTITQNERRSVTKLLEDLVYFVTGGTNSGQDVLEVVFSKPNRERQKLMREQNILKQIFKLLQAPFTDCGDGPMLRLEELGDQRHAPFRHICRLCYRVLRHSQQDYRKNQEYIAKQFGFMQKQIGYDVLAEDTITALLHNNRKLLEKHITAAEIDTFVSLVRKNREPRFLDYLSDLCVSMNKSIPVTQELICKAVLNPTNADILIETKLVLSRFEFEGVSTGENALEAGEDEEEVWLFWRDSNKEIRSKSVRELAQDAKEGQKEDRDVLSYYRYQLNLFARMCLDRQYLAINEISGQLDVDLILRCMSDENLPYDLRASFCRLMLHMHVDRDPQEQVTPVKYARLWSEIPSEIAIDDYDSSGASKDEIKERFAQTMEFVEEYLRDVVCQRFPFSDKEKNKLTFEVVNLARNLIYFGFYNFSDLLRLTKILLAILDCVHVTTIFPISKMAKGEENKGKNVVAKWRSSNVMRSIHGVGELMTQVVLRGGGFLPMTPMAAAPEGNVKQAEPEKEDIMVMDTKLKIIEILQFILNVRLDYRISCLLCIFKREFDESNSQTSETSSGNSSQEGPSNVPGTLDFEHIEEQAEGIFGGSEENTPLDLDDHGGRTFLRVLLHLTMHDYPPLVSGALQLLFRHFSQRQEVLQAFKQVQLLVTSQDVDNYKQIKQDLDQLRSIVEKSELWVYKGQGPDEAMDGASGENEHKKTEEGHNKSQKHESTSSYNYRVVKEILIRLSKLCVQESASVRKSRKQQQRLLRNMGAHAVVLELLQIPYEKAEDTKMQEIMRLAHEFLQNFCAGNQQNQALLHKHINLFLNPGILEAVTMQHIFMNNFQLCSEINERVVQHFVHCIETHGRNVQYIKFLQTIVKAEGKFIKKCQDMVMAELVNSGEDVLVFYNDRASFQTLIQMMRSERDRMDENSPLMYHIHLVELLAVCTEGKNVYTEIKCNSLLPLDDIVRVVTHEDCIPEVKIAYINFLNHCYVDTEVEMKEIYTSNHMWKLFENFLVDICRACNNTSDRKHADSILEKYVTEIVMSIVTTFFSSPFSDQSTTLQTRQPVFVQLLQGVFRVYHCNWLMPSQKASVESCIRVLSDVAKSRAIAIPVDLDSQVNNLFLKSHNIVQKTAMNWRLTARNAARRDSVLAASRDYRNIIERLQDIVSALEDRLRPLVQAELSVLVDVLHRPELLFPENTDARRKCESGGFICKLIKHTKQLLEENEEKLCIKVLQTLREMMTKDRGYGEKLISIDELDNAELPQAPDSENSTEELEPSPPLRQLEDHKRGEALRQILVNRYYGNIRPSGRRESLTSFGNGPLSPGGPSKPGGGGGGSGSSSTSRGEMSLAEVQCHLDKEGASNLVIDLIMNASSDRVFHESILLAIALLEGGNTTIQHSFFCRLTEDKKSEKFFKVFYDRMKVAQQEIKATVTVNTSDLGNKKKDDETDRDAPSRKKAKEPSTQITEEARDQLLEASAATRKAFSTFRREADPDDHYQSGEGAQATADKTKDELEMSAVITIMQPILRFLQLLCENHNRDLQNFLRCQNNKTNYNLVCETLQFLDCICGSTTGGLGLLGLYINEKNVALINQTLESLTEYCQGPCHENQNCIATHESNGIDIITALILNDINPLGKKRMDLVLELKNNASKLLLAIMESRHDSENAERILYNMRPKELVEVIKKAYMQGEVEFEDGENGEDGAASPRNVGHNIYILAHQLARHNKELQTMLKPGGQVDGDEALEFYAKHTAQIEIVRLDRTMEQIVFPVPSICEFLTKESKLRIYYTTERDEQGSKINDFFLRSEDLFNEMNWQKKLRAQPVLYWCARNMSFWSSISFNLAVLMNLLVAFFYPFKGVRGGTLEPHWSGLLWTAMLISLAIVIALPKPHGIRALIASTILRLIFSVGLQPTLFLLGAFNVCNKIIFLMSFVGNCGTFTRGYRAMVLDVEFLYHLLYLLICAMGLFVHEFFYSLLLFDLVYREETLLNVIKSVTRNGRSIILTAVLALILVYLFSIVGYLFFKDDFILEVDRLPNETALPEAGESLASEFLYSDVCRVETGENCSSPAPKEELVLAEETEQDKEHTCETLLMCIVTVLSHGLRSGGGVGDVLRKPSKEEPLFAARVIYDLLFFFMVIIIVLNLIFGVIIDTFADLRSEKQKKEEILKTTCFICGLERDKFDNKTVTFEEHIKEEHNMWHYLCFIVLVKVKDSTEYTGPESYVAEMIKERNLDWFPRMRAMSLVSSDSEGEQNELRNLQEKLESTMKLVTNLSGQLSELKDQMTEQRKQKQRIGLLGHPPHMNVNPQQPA

Compound: O=P(O)(O)OC1[C@H](O)[C@H](OP(=O)(O)O)C(OP(=O)(O)O)[C@H](OP(=O)(O)O)[C@H]1O (stereo partly shown) [1,3,4,5-InsP4]
Specificity of low affinity site for 1,4,5-InsP3 versus 1,3,4,5-InsP4 [1]: low level of specificity

Hill coefficient of Ca-dependent inhibition of InsP3 binding ([2]; 0°C): 1.5
Ca-dependent increase in Kd of InsP3 binding ([2]; 0°C, Ca 0.0004 to 10 μM, medium affinity site): ~3.5 fold
Decrease of InsP3 binding by Ca ([2]; 0°C, Ca increased from 0 to 100 μM, 10 nM InsP3): 66%
Hill coefficient of Ca-dependent inhibition of InsP3 binding ([2]; 22°C): 2.8
Reduction of InsP3 binding by Ca ([2]; 22°C, 170 nM InsP3, Ca 0.1 to 10 μM): 55%
Compound: [Ca+2] [Ca, calcium]
Effect of Ca on maximal number of InsP3 binding sites ([2]; 0° and 22°C): did not influence the maximal number of binding sites; also recorded: no evidence for an effect
Inhibition of channel activity by Ca ([3]; 5 μM Ca, 2 μM InsP3, ref Bezprozvanny et al., 1991): near complete inhibition

Compound: O=C(O)CN(CCOCCOCCN(CC(=O)O)CC(=O)O)CC(=O)O [EGTA]
Reversal of Ca-dependent inhibition of InsP3 binding by Ca chelation ([2]; EGTA added after Ca): fully reversible; also recorded: completely reversed; also recorded: completely reversible

Kd [4]: 10 µM
Q10 of temperature-dependent change in InsP3 binding affinity ([2]; 0° vs 22°C, cerebellar membranes): 2.3
Difference between medium and low affinity site dissociation constants ([2]; 22°C (0.3 vs ∼10 μM)): 30 ×
Difference in dissociation constants between medium and low affinity sites ([2]; 37°C (1 vs. 10 μM), predicted): 10 fold
Kd ([2]; read-out: Kd for InsP3 binding at high Ca, 22°C, 50 μM free Ca): 1.78 µM
Kd ([2]; read-out: Kd of InsP3 binding, medium affinity site, 22°C): 0.312 µM
Channel open time constant, fast component ([6]; 0.01 μM Ca, 2 μM InsP3): 1.8 ms
Channel open time constant, slow component ([6]; 0.01 μM Ca, 2 μM InsP3): 9.3 ms
Channel open time constant, fast component ([6]; 0.1 μM Ca): 0.6 ms
Channel open time constant, slow component ([6]; 0.1 μM Ca): 4.7 ms
Compound: O=P(O)(O)O[C@@H]1[C@H](O)[C@H](O)[C@@H](OP(=O)(O)O)[C@H](OP(=O)(O)O)[C@H]1O [InsP3, inositol 1,4,5-trisphosphate]
Effect of high InsP3 on Ca-dependent inhibition of channel activity ([3]; 180 μM InsP3, ref Kaftan et al., 1997): overcame the Ca-dependent inhibition of channel activity
Hill coefficient from single channel activity determinations ([3]; ref Watras et al., 1991): 1.0
Effect on intracellular Ca (intracellular Ca): sustained elevation of intracellular Ca
Intracellular InsP3 needed to induce Ca release [5]: at least 9 μM

Compound: O=P(O)(S)O[C@@H]1[C@@H](O)[C@H](OP(O)(O)=S)[C@@H](OP(O)(O)=S)[C@H](O)[C@@H]1O (stereo partly shown) [InsPS3]
Effect on intracellular Ca (intracellular Ca): sustained elevation of intracellular Ca

Compound: [Ba+2] [barium]
Effect on Ca-dependent inhibition of InsP3 binding ([2]; 100 μM free barium, data not shown): did not alter
